CHRM1 antagonist: human M1 muscarinic receptor antagonists, primary screen, CHO-K1 cells, Fluo-8 calcium fluorescence, 1536-well | CHO-K1 hM1, ACh EC80 antagonist | inhibition, % at 3 µM | hit rate 1.3% among 360,000;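 active = percent inhibition above its own plate's cutoff, namely the mean of that plate's compound wells plus 3 SD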;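 note: peak over basal fluorescence ratio during 140 s after agonist addition; 0% = ACh EC80 plus DMSO and 100% = DMSO alone without agonist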
Target sequence (P11229 whole entry, looked up): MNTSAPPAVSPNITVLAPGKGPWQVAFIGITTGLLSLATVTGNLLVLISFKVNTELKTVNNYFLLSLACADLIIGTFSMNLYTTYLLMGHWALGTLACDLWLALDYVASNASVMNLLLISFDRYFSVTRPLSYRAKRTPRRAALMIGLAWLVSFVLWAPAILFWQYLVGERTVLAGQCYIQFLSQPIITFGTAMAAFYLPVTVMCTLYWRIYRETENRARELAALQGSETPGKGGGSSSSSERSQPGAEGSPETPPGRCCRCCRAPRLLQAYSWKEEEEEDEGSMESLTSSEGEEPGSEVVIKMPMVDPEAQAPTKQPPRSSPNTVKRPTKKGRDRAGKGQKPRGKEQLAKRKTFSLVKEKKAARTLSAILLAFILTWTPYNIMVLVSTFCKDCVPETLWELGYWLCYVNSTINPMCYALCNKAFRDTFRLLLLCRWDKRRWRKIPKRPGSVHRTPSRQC
CHRM5 agonist: human M5 muscarinic receptor agonists, primary screen, CHO-K1 cells, Fluo-8 calcium fluorescence; Muscarinic acetylcholine receptor M5 (Homo sapiens), P08912; CHO-K1 hM5 cells; 0% DMSO wells, 100% maximal acetylcholine response; activation, % at 3 µM; AID 624037, 2012; hit rate 0.19% among 360,000;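 active = activation above the run's mean over test compounds plus 3 SD, cut at about 23% in these data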;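 note: signal is peak over basal fluorescence ratio across the kinetic read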
M1 PAM: human M1 muscarinic receptor positive allosteric modulators, primary screen, CHO-K1 cells, Fluo-8 calcium fluorescence, 1536-well; Muscarinic acetylcholine receptor M1 (Homo sapiens), P11229; CHO-K1 hM1, ACh EC20; 0% = ACh EC20, 100% = maximal ACh; activation, % at 3 µM; hit rate 0.088% among 360,000; in the data active = activation above about 19%, passing the limit was not always enough
CHRM1 agonist: human M1 muscarinic receptor agonists, primary screen, Fluo-8 calcium fluorescence, CHO-K1 cells, HTS | activation, % at 3 µM | CHO-K1 hM1, agonist mode; 0% DMSO, 100% acetylcholine EC100 | Muscarinic acetylcholine receptor M1 (Homo sapiens), P11229 | hit rate 0.33% among 360,000;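 active = activation above the run's mean compound activation plus 3 SD, cut at about 16% in these data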;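 note: peak over basal fluorescence ratio within a 140 s kinetic read after compound addition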
CHRM5 antagonist: human M5 muscarinic receptor antagonists, primary screen, CHO cells, Fluo-8 calcium fluorescence; Muscarinic acetylcholine receptor M5 (Homo sapiens), P08912; CHO-hM5 cells, ACh EC80; inhibition, % at 3 µM; hit rate 0.59% among 360,000;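 active = inhibition above a per-plate cutoff, the mean of that plate's test compounds plus 3 SD, cut at about 27% in these data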;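 note: 0% = acetylcholine EC80 with DMSO and 100% = DMSO without agonist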
M5 PAM: human M5 muscarinic receptor positive allosteric modulators, primary screen, CHO-K1 cells, Fluo-8 calcium fluorescence; CHO-K1 hM5, ACh EC20 PAM; 0% = ACh EC20, 100% = ACh EC100; activation, % at 3 µM; hit rate 0.3% among 360,000;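 active = activation above the run cutoff, the mean activation of all test compounds plus 3 SD, cut at about 18% in these data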
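Assay system: CHO-K1 hM5 cells. Also added: acetylcholine at EC20 concentration, added after compound. Dosing: 3 µM, single dose. Times: compound preincubation 140 s before EC20 acetylcholine addition. Signal: Fluo-8 calcium fluorescence. Measure: % activation relative to EC20 and EC100 ACh responses. Repeats: singlicate, one well per test compound.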
Active calls of the source: *; . = not tested or not shown; ! = not confirmed by another sample. Sampled rows, rich in hits. Any-hit rate of the full collection: about 2%.

SMILES	CHRM1 antagonist	CHRM5 agonist	M1 PAM	CHRM1 agonist	CHRM5 antagonist	M5 PAM
O=C(Nc1ccc2nc(C(F)(F)F)[nH]c2c1)[C@@H]1O[C@H](CO)[C@@H](O)[C@H]1O	-3.0	0.6	1.4	-0.1	-4.0	3.6
COc1ccc(NC(=O)COC(=O)c2c3c(nc4ccccc24)CCCC3)cc1	32.0*	-0.9	-9.0	0.0	18.5	-21.5
CN(NC(=O)C(=O)NCc1ccco1)C(=O)Nc1ccc(Cl)cc1	14.2	11.2	-7.1	7.6	36.8*	-20.5
COC(=O)CCC(=O)Nc1ccc(S(=O)(=O)N2CCCCCC2)cc1	-6.8	-1.4	6.2	-6.5	-6.6	18.6*
Nc1nc(NCCCN2CCOCC2)nc(NCc2ccccc2)c1[N+](=O)[O-]	66.1*	10.6	-26.5	-6.1	-13.4	5.0
Nc1[nH]c(C(=O)c2ccccc2)c(-c2ccc(Cl)cc2)c1C(=O)NCc1ccccc1	.	2.5	.	.	6.7	-5.5
CC(C)(C#CC(O)(c1ccccc1)c1ccccc1)N1CCCC1	99.2*	-11.2	-22.6	-4.5	69.5*	-16.5
CC(=O)c1c(C)oc2ccc(N(C(C)=O)S(=O)(=O)c3cccc4cccnc34)cc12	60.0*	-11.6	-24.6	1.6	20.1	-21.7
COc1ccccc1CNC(=O)C1CC(c2ccccc2[N+](=O)[O-])=NO1 (stereo not given)	-8.9	-0.1	11.5	-2.5	-5.9	20.7*
CSc1ccc(CN2CCC(Oc3cccc(C(=O)N4CCCC4)c3)CC2)cc1	75.2*	-7.3	-22.7	-5.9	68.7*	-17.5
CC1(Cc2cc(Cl)ccc2C(F)(F)F)C(=O)Nc2cc(-c3ccccc3Cl)ccc21 (stereo not given)	-18.6	-0.2	9.6	-3.1	-4.2	2.8
OCCN1CCN(c2ncnc3c2ncn3[C@H]2CN(Cc3ccc4c(c3)OCO4)C[C@@H](CO)O2)CC1	-5.0	4.1	9.2	-2.2	8.7	5.0
COc1ccc(-c2nc(C#N)c(N3CCN(c4ccccc4)CC3)o2)cc1	29.1*	0.6	-15.0	-0.8	3.1	-3.0
CCN(CC)c1ccc(/C=C/c2ccc3ccc(OC)cc3[n+]2CC)cc1	48.2*	6.2	-14.1	3.2	48.8*	-22.4
Cc1nc(C(F)(F)F)ccc1C(=O)N1CCC1(C)C(=O)NS(=O)(=O)c1ccc2c(c1)CCO2 (stereo not given)	-21.5	0.6	6.8	0.5	3.2	-0.8
O=C(NCCCn1ccnc1)C1c2ccccc2Oc2ccccc21	23.6*	-6.7	-25.3	-6.5	13.1	-17.8
Cc1onc(-c2ccccc2)c1C(=O)NC(=S)NNC(=O)c1ccc(O)cc1O	-23.1	-1.0	7.1	-6.8	1.3	-2.1
CN1CCCN=C1COC(=O)C(O)(c1ccccc1)C1CCCCC1 (stereo not given)	99.0*	-1.6	-26.3	-7.6	98.7*	-18.5
CC(C)C(NC(=O)c1ccc(C(C)(C)C)cc1)C(=O)NCc1ccccn1 (stereo not given)	54.5*	3.3	-30.3	-8.2	-5.0	6.2
CCOC(=O)c1[nH]c2ccc(OC)cc2c1NC(C)=O	-5.7	-1.4	1.8	-4.6	-2.3	10.4
COc1ccc(C(CNC(=O)CCNS(=O)(=O)c2ccccc2)N2CCOCC2)cc1 (stereo not given)	29.8*	-0.4	-13.0	-4.3	3.7	-4.6
CCCNC(=O)c1cccc(COCC(F)(F)F)c1	-2.2	-3.6	-1.4	-1.8	-8.1	33.6*
O=C(NCC(c1cccs1)N1CCOCC1)c1ccccc1NS(=O)(=O)c1ccc(Cl)c([N+](=O)[O-])c1 (stereo not given)	21.4	7.1	-19.6	-2.5	42.6*	-18.4
Cc1cc(C)c(C#N)c(SCc2nnc(-c3ccccc3[N+](=O)[O-])o2)n1	42.7*	-2.4	-33.7	-6.3	46.7*	-21.0
CCn1c(SCC(=O)Nc2cc(C)on2)nnc1-c1ccc(S(=O)(=O)N2CCCC2)cc1	-15.4	0.4	7.8	-7.6	9.0	3.5
SMILES	CHRM1 antagonist	CHRM5 agonist	M1 PAM	CHRM1 agonist	CHRM5 antagonist	M5 PAM
Fc1ccc(SCCc2ccncc2)cc1	8.0	-1.8	1.7	-4.7	-6.1	4.7
Cc1ccccc1OCc1n(CC(=O)OC2CC(C)CCC2C(C)C)c2ccccc2[n+]1C (stereo not given)	44.4*	-9.3	-32.7	-12.5	44.1*!	-19.3
CC(C)COC(=O)N1CCCCC1c1cc(C(=O)NCc2ccc(F)cc2)no1 (stereo not given)	-4.7	-1.9	-1.1	-5.7	7.0	-2.9
Cc1ccc2nc(C(C)(C)C)c(Cc3ccccc3C(F)(F)F)n2c1	-18.8	-5.4	-6.8	-3.6	4.6	-9.0
CCCCN(C)c1c(C)nc2ccc(C(=O)NCc3ccc(OC)cc3)cn12	-13.0	-0.2	3.5	-5.4	-1.4	0.5
COc1ccc(C[C@H]2CN3C(=NC[C@@H]3Cc3ccc(O)cc3)N2C[C@H](C)NC(=O)CCC2CCCCC2)cc1	31.0	-11.8	-34.6	-14.1	3.0	-7.4
COc1ccc(NC(=O)CSc2nnc(-c3ccoc3C)n2CC2CCCO2)cc1 (stereo not given)	26.6*	-4.1	0.5	0.4	12.8	-13.3
CC(OC(=O)c1cc(Br)ccc1O)C(=O)Nc1ccc(S(=O)(=O)N2CCCC2)cc1 (stereo not given)	16.2	10.5	-1.1	2.1	19.6	-25.8
COc1ccc(CCC(=O)Nc2ccc(S(=O)(=O)N3CCOCC3)cc2)cc1OC	-7.3	1.4	7.2	-0.2	12.4	-5.5
CCOC(=O)c1c[nH]n2c(=S)ncnc12	-5.4	-0.1	2.2	-0.9	7.6	-5.6
Cc1ccc(S(=O)(=O)NC[C@H]2O[C@@H](n3cnc4c(N)ncnc43)[C@H](O)[C@@H]2O)cc1	-21.5	3.0	-0.7	-1.8	0.1	-1.8
CCOc1cc(/C=C2\SC(=S)N(Nc3ccccc3)C2=O)ccc1O	2.0	20.4	3.6	29.1*	21.5	-7.8
COc1ccc(C(C(=O)NCC2CCCO2)N(Cc2cccs2)C(=O)c2snc(C(N)=O)c2N)cc1 (stereo not given)	22.2*	5.0	-13.9	-0.6	12.0	-10.9
Cc1cccc(CN2CCN(C3CN(Cc4cn(Cc5ccc(Cl)cc5)nn4)S(=O)(=O)C3)CC2)c1 (stereo not given)	.	2.0	.	.	-0.4	-11.3
CC(C)Oc1cccc(C(=O)Nc2nnc([C@H]3C[C@H](O)[C@@H](CO)O3)s2)c1	-13.8	0.6	14.3	0.1	6.4	-1.9
CN(C)CCCN(C(=O)c1ccco1)c1nc2ccc(F)cc2s1	18.1	-13.9	-5.3	17.5*	-0.4	5.7
COc1ccc(-c2nnc(SCC(=O)Nc3ccccc3)n2C)cc1	12.7*	-2.2	-14.1	-7.9	-1.3	-3.0
O=C(NCCN1CCC(n2c(=O)[nH]c3ccccc32)CC1)c1ccncc1	.	0.6	.	.	0.4	-1.6
OC1c2cc(Br)ccc2N=C2CCCCCN21 (stereo not given)	78.5*	-3.5	-33.4	-4.5	4.6	-9.7
O=C(c1ccccc1)N(Cc1ccc(F)cc1)Cc1nc2ccccc2c(=O)[nH]1	-13.4	5.8	18.3	3.8	-1.1	-4.5
